The record followed here is ChEMBL document CHEMBL1147705, “Imidazolylpyrimidine based CXCR2 chemokine receptor antagonists” (Bioorg Med Chem Lett, 2006).

Series [1] in a line: Stability in rat liver microsome at 10 uM after 30 min. Type of series: ADME. To be noted: liver microsomes, read-out: Stability. The gist of the method:
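Compound at 10 µM incubated with rat liver microsomal enzyme (300 nM) for 30 min at 37 °C; percent of parent remaining after 30 min quantified by LC. Values are means of at least two experiments, standard deviation <±30%.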
For orientation: Liver microsomes are a subcellular fraction often used to study metabolism.

The target in series [2] is T1, C-X-C chemokine receptor type 2 (Homo sapiens, UniProt P25025).
T1 sequence (P25025 whole entry): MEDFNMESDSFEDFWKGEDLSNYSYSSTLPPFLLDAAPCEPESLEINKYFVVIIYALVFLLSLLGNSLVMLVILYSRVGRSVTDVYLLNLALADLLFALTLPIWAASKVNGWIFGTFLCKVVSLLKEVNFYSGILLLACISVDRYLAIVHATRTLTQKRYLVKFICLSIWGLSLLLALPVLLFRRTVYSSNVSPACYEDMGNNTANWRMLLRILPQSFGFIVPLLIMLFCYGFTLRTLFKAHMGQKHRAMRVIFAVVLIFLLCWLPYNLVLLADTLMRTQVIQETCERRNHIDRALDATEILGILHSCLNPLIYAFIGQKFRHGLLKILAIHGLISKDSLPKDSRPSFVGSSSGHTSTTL
Description: Binding affinity to human CXCR2 receptor transfected in CHO cell. The format is cell-based.

Series [3] in a line: Oral bioavailability in rat at […], iv and po. Type of series: ADME, organism-based. To be noted: in vivo.
A short description of series [4]: Volume of distribution in rat at 4 umol/kg, iv and po. Type of series: ADME, organism-based. To be noted: in vivo, read-out: Vdss. The method, boiled down: (§1)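 Rats (n = 3) dosed 4 µmol/kg by iv and po routes; plasma pharmacokinetic profile followed after each route to derive the parameters.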
Series [5] can be described thus: Half life in rat at 4 umol/kg, iv and po. The format is ADME, organism-based. To be noted: in vivo. The method, boiled down: as §1
Series [6] is described as follows: AUC (infinity) in dog at 4 umol/kg, po. The format is ADME, organism-based, Canis lupus familiaris. Set-up: dose 4 umol/kg, route oral, time infinity. The note with it: plasma.
Series [7] is described as follows: Cmax in rat at 4 umol/kg, po. Set-up: dose 4 umol/kg, route oral. To be noted: in vivo. Type of series: ADME, organism-based. The gist of the method: as §1
A short description of series [8]: Cmax in dog at 4 umol/kg, po. Set-up: dose 4 umol/kg, route oral. To be noted: in vivo. Type of series: ADME, organism-based, Canis lupus familiaris.
The nature of series [9]: Half life in dog at 2 umol/kg, iv and 4 umol/kg, po. The note with it: in vivo. Type of series: ADME, organism-based, Canis lupus familiaris.
Series [10] in a line: Volume of distribution in dog at 2 umol/kg, iv and 4 umol/kg, po. Type of series: ADME, organism-based, Canis lupus familiaris. To be noted: in vivo, read-out: Vdss.
Series [11] in a line: Clearance in dog at 2 umol/kg, iv and 4 umol/kg, po. Type of series: ADME, organism-based, Canis lupus familiaris. The note with it: in vivo.
Series [12] in a line: AUC (infinity) in rat at 4 umol/kg, po. The format is ADME, organism-based. Set-up: dose 4 umol/kg, route oral, time infinity. To be noted: plasma. The method, boiled down: as §1
The nature of series [13]: Oral bioavailability in dog at 2 umol/kg, iv and 4 umol/kg, po. The format is ADME, organism-based, Canis lupus familiaris. To be noted: in vivo.
A short description of series [14]: Clearance in rat at 4 umol/kg, iv and po. The format is ADME, organism-based. The note with it: in vivo. The method, boiled down: as §1

The structures appear in SMILES notation.

For the molecule `CCCCc1cc(N[C@@H](CC(C)C)C(=O)NCCCOCC)nc(-n2cnc(-c3ccc(OC)cc3)c2)n1`, in series [1], the remaining at 0.5 h, 10 µM came to 30%. In addition, the Ki in [2] is 42 nM.

On to `CCCCc1cc(N[C@@H](CC(C)C)C(=O)NCCCOCC)nc(-n2cnc(C)c2)n1`, for which the remaining at 0.5 h, 10 µM in [1] is 25%. The Ki in [2] was determined as 90 nM.

`CCCCc1cc(N[C@@H](CC(C)C)C(=O)NCCCOCC)nc(-n2cnc(-c3ccc(F)cc3)c2)n1`: the remaining at 0.5 h, 10 µM in series [1] stood at 20%. In series [2], this molecule displayed a Ki of 37 nM.

As to `CCCCc1cc(N[C@@H](CC(C)C)C(=O)NCCCOCC)nc(-c2cccnc2)n1`, the remaining at 0.5 h, 10 µM in [1] stood at 36%. For the same molecule, in series [2], the Ki amounted to 750 nM.

With `CCCCc1cc(N[C@@H](CC(C)C)C(=O)NCCCOCC)nc(-n2cnc(-c3ccc([N+](=O)[O-])cc3)c2)n1`, the remaining at 0.5 h, 10 µM in series [1] stood at 48%. The molecule also gave a Ki in series [2] of 160 nM.

In the case of `CCOCCCNC(=O)[C@H](CC(C)C)Nc1ccnc(-n2cnc(-c3ccc(OC(F)(F)F)cc3)c2)n1`, the remaining at 0.5 h, 10 µM in series [1] was 5%. The molecule also had a Ki in series [2] of 200 nM. The same molecule returned a bioavailability in [3] of 4%.

`CCCCc1cc(N[C@@H](CC(C)C)C(=O)NCCCOCC)nc(-n2cncn2)n1`: the remaining at 0.5 h, 10 µM in series [1] worked out at 30%. Also, in series [2], the Ki is above 10000 nM.

Turning to `CCOCCCNC(=O)[C@H](CC(C)C)Nc1cc(C)nc(-n2cnc(-c3ccc(OC(F)(F)F)cc3)c2)n1`, the remaining at 0.5 h, 10 µM in [1] is 67%. In series [2], the Ki was 44 nM. The bioavailability in series [3] was found to be 22%.

In the case of `CCCCc1cc(N[C@@H](CC(C)C)C(=O)NCCCOCC)nc(-n2cnc(C(C)(C)C)c2)n1`, in [1], the remaining at 0.5 h, 10 µM was 13%. Moreover, affinity in series [2] was put at a Ki of 85 nM.

Turning to `CCCCc1cc(N[C@@H](CC(C)C)C(=O)NCCCOCC)nc(-n2cnc(-c3ccccc3)c2)n1`, the remaining at 0.5 h, 10 µM in series [1] turned out to be 2%. The same molecule yielded a Ki in [2] of 100 nM.

For `CCCc1cc(N[C@@H](CC(C)C)C(=O)NCCCOCC)nc(-n2cnc(-c3ccccc3OC(F)(F)F)c2)n1`, the remaining at 0.5 h, 10 µM in [1] was 13%. Besides, in [2], the Ki worked out at 50 nM. The same molecule registered a bioavailability in series [3] of 5%.

On to `CCCCc1cc(N[C@@H](CC(C)C)C(=O)NCCCOCC)nc(-n2ccnc2C)n1`, for which the remaining at 0.5 h, 10 µM in series [1] was determined as 27%. In series [2], this molecule returned a Ki above 10000 nM.

Regarding `CCOCCCNC(=O)[C@H](CC(C)C)Nc1cc(C(C)(C)C)nc(-n2ccnc2)n1`, in [1], the remaining at 0.5 h, 10 µM came to 83%. In addition, in series [2], the affinity, expressed as Ki, was 6000 nM.

Regarding `CCCCCCCCSc1cc(N[C@@H](CC(C)C)C(=O)NCCCOCC)nc(-n2ccnc2)n1`, the remaining at 0.5 h, 10 µM in [1] is 26%. This molecule also yielded a Ki in series [2] of 60 nM.

`CCCc1cc(N[C@@H](CC(C)C)C(=O)NCCCOCC)nc(-n2cnc(-c3ccc(OC(F)(F)F)cc3)c2)n1`: the Vd in series [4] was determined as 1.99 L/kg; in series [10], 2.79 L/kg. For the same molecule, the half-life in series [5] was 2.7 h; in series [9] it was 1.1 h. Further, the remaining at 0.5 h, 10 µM in series [1] was found to be 74%. In addition, the AUC(0-inf) is 1.39 µM·h in series [6] and 2.43 µM·h in series [12]. Further, the results for the Cmax in [7] and in series [8] were 660 nM and 300 nM, respectively. Moreover, the clearance in series [11] was 12.1 mL/min/kg; in series [14], 9.83 mL/min/kg. Also, the affinity in [2], expressed as Ki, was 25 nM. Further, the figures for the bioavailability in series [3] and in series [13] were 33% and 25%, respectively.

In series [2], `CCCCc1cc(N[C@@H](CC(C)C)C(=O)NCCCOCC)nc(-n2cnc(-c3ccc(N)cc3)c2)n1` registered a Ki of 600 nM.

Consider `CCOCCCNC(=O)[C@H](CC(C)C)Nc1cc(CC)nc(-n2cnc(-c3ccc(OC(F)(F)F)cc3)c2)n1`, for which the remaining at 0.5 h, 10 µM in [1] amounted to 77%. Besides, the Ki in [2] was 57 nM. Besides, the bioavailability in [3] was 18%.

For `CCCCc1cc(N[C@@H](CC(C)C)C(=O)NCCCOCC)nc(-n2cnc(-c3ccc(OC(F)(F)F)cc3)c2)n1`, in series [1], the remaining at 0.5 h, 10 µM came to 66%. In series [2], this molecule gave a Ki of 17 nM. The molecule also registered a bioavailability in series [3] of 7%.

As to `CCCCc1cc(N[C@@H](CC(C)C)C(=O)NCCCOCC)nc(-n2cnc(-c3ccc(Cl)cc3)c2)n1`, in series [1], the remaining at 0.5 h, 10 µM turned out to be 54%. The Ki in [2] came to 27 nM.

Take `CCCCc1cc(N[C@@H](CC(C)C)C(=O)NCCCOCC)nc(-n2cnc(-c3ccc(C(F)(F)F)cc3)c2)n1`: the remaining at 0.5 h, 10 µM in [1] amounted to 80%. Also, affinity in series [2] was put at a Ki of 14 nM.

Consider `CCCCCCc1cc(N[C@@H](CC(C)C)C(=O)NCCCOCC)nc(-n2ccnc2)n1`, for which, in series [1], the remaining at 0.5 h, 10 µM amounted to 50%. The Ki in [2] worked out at 290 nM.

Take `CCCc1cc(N[C@@H](CC(C)C)C(=O)NCCCOCC)nc(-n2cnc(-c3cccc(OC(F)(F)F)c3)c2)n1`: the remaining at 0.5 h, 10 µM in [1] was 55%. Besides, the Ki in series [2] is 35 nM. Also, the bioavailability in series [3] stood at 7%.

As for `CCCCc1cc(N[C@@H](CC(C)C)C(=O)NCCCOCC)nc(-n2cnc(-c3ccc(C)cc3)c2)n1`, the remaining at 0.5 h, 10 µM in series [1] was 35%. This molecule also had a Ki in series [2] of 40 nM.

For `CCCCc1cc(N[C@@H](CC(C)C)C(=O)NCCCOCC)nc(-n2ccnc2)n1`, in series [1], the remaining at 0.5 h, 10 µM stood at 68%. In series [2], the affinity corresponds to a Ki of 1700 nM.

As to `CCCCc1cc(N[C@@H](CC(C)C)C(=O)NCCCOCC)nc(-c2ccncc2)n1`, the remaining at 0.5 h, 10 µM in series [1] stood at 52%. The Ki in [2] was above 5000 nM.

Turning to `CCCCCCCCc1cc(N[C@@H](CC(C)C)C(=O)NCCCOCC)nc(-n2ccnc2)n1`, in series [1], the remaining at 0.5 h, 10 µM came to 36%. In series [2], this molecule returned a Ki of 120 nM.

As for `CCCCc1cc(N[C@@H](CC(C)C)C(=O)NCCCOCC)nc(-n2cnc(-c3ccc(O)cc3)c2)n1`, in series [1], the remaining at 0.5 h, 10 µM is 65%. Further, the Ki in series [2] was 32 nM.

`CCCCc1cc(N[C@@H](CC(C)C)C(=O)NCCCOCC)nc(-n2cnc(-c3ccc(C#N)cc3)c2)n1`: the remaining at 0.5 h, 10 µM in series [1] is 50%. In [2], this molecule showed a Ki of 43 nM.

By Ki is commonly meant the dissociation constant of the complex between target and ligand, obtained from inhibition or displacement. The low end stands for a stronger hold on the target, the high end for a looser hold on the target. Broadly, the bioavailability is the share of a dose that reaches the circulation, judged against a reference dose that is usually intravenous. Read a low bioavailability as poor availability. A word on the half-life: it is the time needed for the level to fall by half in the phase considered. What is called AUC(0-inf) is total exposure, with the tail of the curve extrapolated. Read a high AUC(0-inf) as high exposure. Broadly, the Cmax is the highest concentration seen after dosing.
